Results: ChEMBL document CHEMBL3091322 (J Med Chem, 2013)

Columns and labels:
Rattus norvegicus [1] = organism: Rattus norvegicus; experiment: Displacement of [3H]nisoxetine from Sprague-Dawley rat brain frontal cortex NET at 10 uM by scintillation counting analysis; type: tissue-based
Outline: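 Rat frontal cortex membranes (8 mg original wet weight) in Tris/NaCl/KCl buffer, pH 7.4, with 0.5 nM [3H]nisoxetine for 180 min at 0–4°C. Single test concentration of 10 µM. Nonspecific binding defined with desipramine. Filtration on GF/B filters, then scintillation counting. Result reported as percent displacement.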

[2] = Displacement of [3H]nisoxetine from Sprague-Dawley rat brain frontal cortex NET by scintillation counting analysis; type: tissue-based
Outline: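 Frontal cortex membranes from male Sprague-Dawley rats incubated with 0.5 nM [3H]nisoxetine for 180 min at 0–4°C in pH 7.4 Tris/NaCl/KCl buffer. Desipramine used for nonspecific binding. Full concentration curves run for compounds giving >70% displacement at 10 µM. Filtration and scintillation counting; Ki calculated.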

[3] = target: Sodium-dependent serotonin transporter (Rattus norvegicus) (UniProt P31652); experiment: Displacement of [3H]citalopram from Sprague-Dawley rat brain stem SERT site S1 at 10 uM by scintillation counting analysis; type: tissue-based
Sequence of Sodium-dependent serotonin transporter (Rattus norvegicus) (P31652 whole entry): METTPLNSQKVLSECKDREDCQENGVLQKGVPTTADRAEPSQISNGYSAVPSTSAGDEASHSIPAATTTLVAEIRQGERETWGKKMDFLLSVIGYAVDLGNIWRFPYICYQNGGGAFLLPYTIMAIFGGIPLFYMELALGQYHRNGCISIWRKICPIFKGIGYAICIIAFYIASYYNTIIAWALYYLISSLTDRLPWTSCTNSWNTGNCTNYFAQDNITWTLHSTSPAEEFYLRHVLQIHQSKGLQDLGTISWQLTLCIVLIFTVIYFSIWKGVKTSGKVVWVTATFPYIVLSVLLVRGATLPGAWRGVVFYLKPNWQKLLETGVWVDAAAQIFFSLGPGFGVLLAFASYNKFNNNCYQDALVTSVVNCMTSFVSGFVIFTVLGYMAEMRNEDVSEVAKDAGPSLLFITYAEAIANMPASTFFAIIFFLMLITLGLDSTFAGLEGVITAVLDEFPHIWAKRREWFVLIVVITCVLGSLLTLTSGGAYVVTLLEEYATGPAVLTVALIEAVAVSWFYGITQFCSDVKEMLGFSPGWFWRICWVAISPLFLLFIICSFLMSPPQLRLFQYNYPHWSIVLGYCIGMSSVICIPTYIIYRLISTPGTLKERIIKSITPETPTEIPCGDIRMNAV

[4] = target: Sodium-dependent serotonin transporter (Rattus norvegicus, UniProt P31652); experiment: Displacement of [3H]citalopram from Sprague-Dawley rat brain stem SERT site S1 by scintillation counting analysis
Sequence of Sodium-dependent serotonin transporter (Rattus norvegicus, UniProt P31652) (P31652 whole entry): as above

[5] = target: T1, Sodium-dependent serotonin transporter (Homo sapiens, UniProt P31645); experiment: biochemical; type: cell-based, COS-7
Target sequence in this assay (P31645 whole entry): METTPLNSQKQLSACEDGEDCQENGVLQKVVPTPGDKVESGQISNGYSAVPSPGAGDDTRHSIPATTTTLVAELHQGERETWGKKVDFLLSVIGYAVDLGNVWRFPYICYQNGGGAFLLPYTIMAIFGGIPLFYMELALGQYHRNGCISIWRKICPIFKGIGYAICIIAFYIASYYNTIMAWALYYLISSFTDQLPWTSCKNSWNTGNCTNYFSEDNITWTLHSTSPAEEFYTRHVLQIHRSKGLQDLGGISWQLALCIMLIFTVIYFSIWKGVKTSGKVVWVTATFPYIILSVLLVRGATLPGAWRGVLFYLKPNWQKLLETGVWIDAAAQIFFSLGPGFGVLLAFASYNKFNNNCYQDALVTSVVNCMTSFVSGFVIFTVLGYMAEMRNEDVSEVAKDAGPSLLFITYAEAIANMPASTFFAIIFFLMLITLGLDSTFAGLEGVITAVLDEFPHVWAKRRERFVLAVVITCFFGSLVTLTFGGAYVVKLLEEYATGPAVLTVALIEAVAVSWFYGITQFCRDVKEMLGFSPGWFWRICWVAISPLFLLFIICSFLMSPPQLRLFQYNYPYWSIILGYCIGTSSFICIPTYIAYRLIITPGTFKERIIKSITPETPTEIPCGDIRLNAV

Rattus norvegicus [6] = organism: Rattus norvegicus; experiment: Selectivity ratio of Ki for Sprague-Dawley rat brain frontal cortex NET to Ki for Sprague-Dawley rat brain stem SERT; type: tissue-based
[7] = target: T1, Sodium-dependent serotonin transporter; details: COS-7
Target sequence in this assay (P31645 whole entry, looked up): as the sequence (P31645 whole entry) above

Row | inhibition (Rattus norvegicus [1]) [%] | Compound | Ki [2] [nM] | also measured
1 | 31.2 | CN(CCCC1(c2ccc(F)cc2)OCc2cc(C#N)ccc21)Cc1ccnc2ccccc12 (stereo not drawn) | – | –
2 | – | CN(CCCC1(c2ccc(F)cc2)OCc2cc(C#N)ccc21)Cc1ccc2ccccc2c1 (racemic) | 272 | –
3 | – | CN(CCCC1(c2ccc(F)cc2)OCc2cc(C#N)ccc21)Cc1c[nH]c2ccccc12 (racemic) | 1300 | –
4 | – | COc1ccc2[nH]cc(CN(C)CCCC3(c4ccc(F)cc4)OCc4cc(C#N)ccc43)c2c1 (racemic) | 5090 | –
5 | – | CN(CCCC1(c2ccc(F)cc2)OCc2cc(C#N)ccc21)C1CC=C(c2c[nH]c3ccccc23)CC1 (racemic) | 1020 | –
6 | – | CN(C)CCCC1(c2ccc(F)cc2)OCc2cc(/C=C/Cc3ccccc3)ccc21 (racemic) | 4750 | –
7 | – | CN(C)CCCC1(c2ccc(F)cc2)OCc2c(I)cccc21 (racemic) | 11300 | –
8 | – | CN(C)CCCC1(c2ccc(-c3cccc(C#N)c3)cc2)OCc2cc(C#N)ccc21 (racemic) | 2800 | –
9 | – | CN(C)CCCC1(c2ccc(-c3cccc(N)c3)cc2)OCc2cc(C#N)ccc21 (racemic) | 7020 | –
10 | – | CN(C)CCCC1(c2ccc(F)cc2)COc2ccc(Br)cc21 (racemic) | 4970 | –
11 | 60.4 | CCCN(C)CCCC1(c2ccc(F)cc2)OCc2cc(C#N)ccc21 (racemic) | – | inhibition [3]: > 70%; Ki [4]: 118 nM
12 | – | CCCCN(C)CCCC1(c2ccc(F)cc2)OCc2cc(C#N)ccc21 (racemic) | 276 | inhibition [3]: > 70%; Ki [4]: 61.6 nM
13 | – | CN(CCCC1(c2ccc(F)cc2)OCc2cc(C#N)ccc21)CCc1ccccc1 (racemic) | 179 | IC50 [5]: 5300 nM; Ratio Ki (Rattus norvegicus [6]): 4.4; inhibition [3]: > 70%; Ki [4]: 40.9 nM
14 | – | CN(CCCCc1ccccc1)CCCC1(c2ccc(F)cc2)OCc2cc(C#N)ccc21 (racemic) | 448 | –
15 | – | CN(CCCC1(c2ccc(F)cc2)OCc2cc(C#N)ccc21)Cc1coc2ccccc12 (racemic) | 265 | –
16 | – | CN(CCCC1(c2ccc(F)cc2)OCc2cc(C#N)ccc21)Cc1ccc(N(C)C)cc1 (racemic) | 1380 | –
17 | – | CN(C)CCCC1(c2ccc(F)cc2)OCc2cc(C(N)=O)ccc21 (racemic) | 123 | –

Row | inhibition (Rattus norvegicus [1]) [%] | Compound | Ki [2] [nM] | also measured
18 | – | CN(C)CCCC1(c2ccc(F)cc2)OCc2cc(CN3CCOCC3)ccc21 (racemic) | > 80000 | inhibition [3]: > 70%; Ki [4]: 13.6 nM
19 | – | CN(C)CCCC1(c2ccc(F)cc2)OCc2cc(CN3CCN(c4ccccc4)CC3)ccc21 (racemic) | 11100 | –
20 | – | CN(C)CCCC1(c2ccc(F)cc2)OCc2cc(CNCc3coc4ccccc34)ccc21 (racemic) | 284 | –
21 | – | CN(C)CCCC1(c2ccc(F)cc2)OCc2cc(CNCc3ccc4ccccc4c3)ccc21 (racemic) | 653 | –
22 | – | CN(C)CCCC1(c2ccc(F)cc2)OCc2cc(CNCc3ccc4c(c3)Cc3ccccc3-4)ccc21 (racemic) | 2330 | Ratio Ki (Rattus norvegicus [6]): 99; inhibition [3]: > 70%; Ki [4]: 23.6 nM
23 | – | CN(C)CCCC1(c2ccc(F)cc2)OCc2cc(-c3ccc([N+](=O)[O-])cc3)ccc21 (racemic) | 8280 | –
24 | 17 | CN(C)CCCC(O)(c1ccc(Br)cc1)c1ccc(C#N)cc1CO (racemic) | – | –
25 | 44 | CN(C)CCCC1(c2ccc(/C=C/c3ccccc3)cc2)OCc2cc(C#N)ccc21 (racemic) | – | T1/2 [7]: 44 min
26 | 45 | CN(C)CCCC1(c2ccc(Br)cc2)OCc2cc(C#N)ccc21 (racemic) | – | –
27 | 42 | CN(C)CCCC1(c2ccc(F)cc2)OCc2cc(-c3ccc(N)cc3)ccc21 (racemic) | – | –
28 | 33.2 | CN(C)CCCC1(c2ccc(F)cc2)OCc2cc(CN)ccc21 (racemic) | – | –
29 | 19.7 | CN(C)CCCC1(c2ccc(F)cc2)OCc2cc(CN3CCN(c4cccc(Cl)c4Cl)CC3)ccc21 (racemic) | – | –
30 | 66.9 | CN(C)CCCC1(c2ccc(F)cc2)OCc2cc(CNCc3ccc4c(c3)COC4(CCCN(C)C)c3ccc(F)cc3)ccc21 (racemic) | – | –
31 | 62.9 | CN(CCCC1(c2ccc(F)cc2)OCc2cc(C#N)ccc21)Cc1csc2ccccc12 (racemic) | – | –
32 | 39.7 | COc1ccccc1N1CCN(Cc2ccc3c(c2)COC3(CCCN(C)C)c2ccc(F)cc2)CC1 (racemic) | – | –
33 | – | CN(C)CCCC1(c2ccc(F)cc2)OCc2cc(/C=C/c3ccccc3)ccc21 (single isomer, unassigned; (+)) | – | IC50 [5]: 3400 nM

Row | Compound | inhibition (Rattus norvegicus [1]) [%] | Ki [2] [nM] | also measured
34 | CN(CCCC1(c2ccc(F)cc2)OCc2cc(C#N)ccc21)Cc1ccc2c(c1)Cc1ccccc1-2 (racemic) | 60.3 | – | inhibition [3]: > 70%; Ki [4]: 19 nM
35 | CN(C)CCCC1(c2ccc(F)cc2)OCc2cc(C=O)ccc21 (racemic) | 46.1 | – | –
36 | CN(C)CCCC1(c2ccc(F)cc2)OCc2cc(CN(C)C)ccc21 (racemic) | 21.9 | – | –
37 | CN(C)CCCC1(c2ccc(F)cc2)OCc2cc(CN(C)CCCC3(c4ccc(F)cc4)OCc4cc(C#N)ccc43)ccc21 (racemic) | 65.1 | – | –
38 | CN(C)CCCC1(c2ccc(F)cc2)OCc2cc(CN3CCCCC3)ccc21 (racemic) | 29.3 | – | –
39 | CN(CCCC1(c2ccc(F)cc2)OCc2cc(C#N)ccc21)CC1CC1 (racemic) | 69.8 | – | –
40 | CN(CCCC1(c2ccc(F)cc2)OCc2cc(C#N)ccc21)Cc1ccncc1 (racemic) | 28.1 | – | –
41 | CN(CCN)CCCC1(c2ccc(F)cc2)OCc2cc(C#N)ccc21 (racemic) | 20.2 | – | –
42 | COC(=O)c1ccc2c(c1)COC2(CCCN(C)C)c1ccc(F)cc1 (racemic) | 64.3 | – | –
